In ChEMBL document CHEMBL1153829, “Exploiting chemical libraries, structure, and genomics in the search for kinase inhibitors” (Science, 1998):
The source made the active and inactive calls. No cut-off for these calls is given here.

Key:
Saccharomyces cerevisiae [1] = assay: Induction of YPR184W gene expression in delta snq2, delta pdr5 and delta erg6 knock out yeast YRP1 at 25 µM after 2 hrs by high-density oligonucleotide array; format: functional, organism-based
Procedure, shortened: (§1)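 Drug-sensitized yeast strain grown to late logarithmic phase, then exposed to 25 μM inhibitor for 2 h. Polyadenylated mRNA was isolated and converted to biotin-labeled cRNA, which was hybridized to a set of four arrays carrying over 260,000 25-nucleotide oligomers. Transcripts changing more than twofold were scored, from triplicate hybridizations in each of two independent experiments.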

Saccharomyces cerevisiae [2] = assay: Effect on YNR009w gene expression in delta snq2, delta pdr5 and delta erg6 knock out yeast YRP1 assessed as change in mRNA level at 25 µM after 2 hrs by high-density oligonucleotide array; format: functional, organism-based
Procedure, shortened: (§2)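 Drug-sensitized S. cerevisiae cultures grown to late logarithmic phase, then exposed to 25 μM inhibitor for 2 h. Polyadenylated mRNA isolated, converted to biotin-labeled cRNA and hybridized to a set of four high-density arrays carrying more than 260,000 25-nucleotide oligomers. Transcripts scored as changed when they shifted more than twofold in triplicate hybridizations for each of two independent experiments.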

Saccharomyces cerevisiae [3] = assay: Down regulation of CLB2 mRNA expression in delta snq2, delta pdr5 and delta erg6 knock out yeast YRP1 assessed as change in mRNA level at 25 µM after 2 hrs by high-density oligonucleotide array; format: functional, organism-based; procedure, shortened: as §2
Saccharomyces cerevisiae [4] = assay: Effect on YCL009c gene expression in delta snq2, delta pdr5 and delta erg6 knock out yeast YRP1 bearing cdc28-4 mutant allele assessed as change in mRNA level at 25 µM after 2 hrs by high-density oligonucleotide array; format: functional, organism-based
Saccharomyces cerevisiae [5] = assay: Effect on YGR043C gene expression in delta snq2, delta pdr5 and delta erg6 knock out yeast YRP1 assessed as change in mRNA level at 25 µM after 2 hrs by high-density oligonucleotide array; format: functional, organism-based; procedure, shortened: as §2
Saccharomyces cerevisiae [6] = assay: Upregulation of GSC2 gene expression in delta snq2, delta pdr5 and delta erg6 knock out yeast YRP1 at 25 µM after 2 hrs by high-density oligonucleotide array; format: functional, organism-based; conditions: 25 M; procedure, shortened: as §1
Saccharomyces cerevisiae [7] = assay: Decrease in RPL26B mRNA level in delta snq2, delta pdr5 and delta erg6 knock out yeast YRP1 at 25 µM after 2 hrs by high-density oligonucleotide array; format: functional; procedure, shortened: as §2
Saccharomyces cerevisiae [8] = assay: Effect on YER037w gene expression in delta snq2, delta pdr5 and delta erg6 knock out yeast YRP1 bearing cdc28-4 mutant allele assessed as change in mRNA level at 25 µM after 2 hrs by high-density oligonucleotide array; format: functional, organism-based
Saccharomyces cerevisiae [9] = assay: Effect on HTA2 gene expression in delta snq2, delta pdr5 and delta erg6 knock out yeast YRP1 bearing cdc28-4 mutant allele assessed as change in mRNA level at 25 µM after 2 hrs by high-density oligonucleotide array; format: functional, organism-based
Saccharomyces cerevisiae [10] = assay: Decrease in RPL4A mRNA level in delta snq2, delta pdr5 and delta erg6 knock out yeast YRP1 at 25 µM after 2 hrs by high-density oligonucleotide array; format: functional; procedure, shortened: as §2
Saccharomyces cerevisiae [11] = assay: Increase in PCL5 mRNA level in delta snq2, delta pdr5 and delta erg6 knock out yeast YRP1 at 25 µM after 2 hrs by high-density oligonucleotide array; format: functional, organism-based; procedure, shortened: as §2
Saccharomyces cerevisiae [12] = assay: Effect on ATR1 gene expression in delta snq2, delta pdr5 and delta erg6 knock out yeast YRP1 bearing cdc28-4 mutant allele assessed as change in mRNA level at 25 µM after 2 hrs by high-density oligonucleotide array; format: functional, organism-based
Saccharomyces cerevisiae [13] = assay: Effect on TFS1 gene expression in delta snq2, delta pdr5 and delta erg6 knock out yeast YRP1 assessed as change in mRNA level at 25 µM after 2 hrs by high-density oligonucleotide array; format: functional, organism-based; procedure, shortened: as §2
Saccharomyces cerevisiae [14] = assay: Upregulation of HSP26 gene expression in delta snq2, delta pdr5 and delta erg6 knock out yeast YRP1 at 25 µM after 2 hrs by high-density oligonucleotide array; format: functional, organism-based; procedure, shortened: as §1
Saccharomyces cerevisiae [15] = assay: Induction of HXT5 gene expression in delta snq2, delta pdr5 and delta erg6 knock out yeast YRP1 at 25 µM after 2 hrs by high-density oligonucleotide array; format: functional, organism-based; procedure, shortened: as §1
Saccharomyces cerevisiae [16] = assay: Increase in PHO5 mRNA level in delta snq2, delta pdr5 and delta erg6 knock out yeast YRP1 at 25 µM after 2 hrs by high-density oligonucleotide array; format: functional, organism-based; procedure, shortened: as §2
Saccharomyces cerevisiae [17] = assay: Growth inhibition of delta snq2, delta pdr5 and delta erg6 knock out yeast YRP1 assessed as induction of uniform arrest morphology; format: functional, organism-based
Saccharomyces cerevisiae [18] = assay: Effect on YDR281C gene expression in delta snq2, delta pdr5 and delta erg6 knock out yeast YRP1 bearing cdc28-4 mutant allele assessed as change in mRNA level at 25 µM after 2 hrs by high-density oligonucleotide array; format: functional, organism-based
Saccharomyces cerevisiae [19] = assay: Upregulation of PMC1 gene expression in delta snq2, delta pdr5 and delta erg6 knock out yeast YRP1 at 25 µM after 2 hrs by high-density oligonucleotide array; format: functional, organism-based; procedure, shortened: as §1
Saccharomyces cerevisiae [20] = assay: Induction of HAP4 gene expression in delta snq2, delta pdr5 and delta erg6 knock out yeast YRP1 bearing cdc28-4 mutant allele at 25 µM after 2 hrs by high-density oligonucleotide array; format: functional, organism-based; conditions: 25 M
Procedure, shortened: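 cdc28-4 temperature-sensitive strain and its isogenic wild type were profiled at the permissive temperature of 25°C. Polyadenylated mRNA was converted to biotin-labeled cRNA and hybridized to high-density oligonucleotide arrays. Transcripts changing more than twofold were scored, from triplicate hybridizations of RNA from a single experiment.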

Saccharomyces cerevisiae [21] = assay: Effect on YBR214w gene expression in delta snq2, delta pdr5 and delta erg6 knock out yeast YRP1 assessed as change in mRNA level at 25 µM after 2 hrs by high-density oligonucleotide array; format: functional, organism-based; procedure, shortened: as §2
Saccharomyces cerevisiae [22] = assay: Upregulation of HSP82 gene expression in delta snq2, delta pdr5 and delta erg6 knock out yeast YRP1 at 25 µM after 2 hrs by high-density oligonucleotide array; format: functional, organism-based; procedure, shortened: as §1
Saccharomyces cerevisiae [23] = assay: Decrease in RPS24A mRNA level in delta snq2, delta pdr5 and delta erg6 knock out yeast YRP1 at 25 µM after 2 hrs by high-density oligonucleotide array; format: functional; procedure, shortened: as §2
Saccharomyces cerevisiae [24] = assay: Effect on HAC1 gene expression in delta snq2, delta pdr5 and delta erg6 knock out yeast YRP1 assessed as change in mRNA level at 25 µM after 2 hrs by high-density oligonucleotide array; format: functional, organism-based; procedure, shortened: as §2
Saccharomyces cerevisiae [25] = assay: Effect on FAR1 gene expression in delta snq2, delta pdr5 and delta erg6 knock out yeast YRP1 assessed as change in mRNA level at 25 µM after 2 hrs by high-density oligonucleotide array; format: functional, organism-based; procedure, shortened: as §2
Saccharomyces cerevisiae [26] = assay: Upregulation of INO1 gene expression in delta snq2, delta pdr5 and delta erg6 knock out yeast YRP1 at 25 µM after 2 hrs by high-density oligonucleotide array; format: functional, organism-based; conditions: 25 M; procedure, shortened: as §1
Saccharomyces cerevisiae [27] = assay: Effect on HTA1 gene expression in delta snq2, delta pdr5 and delta erg6 knock out yeast YRP1 bearing cdc28-4 mutant allele assessed as change in mRNA level at 25 µM after 2 hrs by high-density oligonucleotide array; format: functional, organism-based
Saccharomyces cerevisiae [28] = assay: Upregulation of SSE2 gene expression in delta snq2, delta pdr5 and delta erg6 knock out yeast YRP1 at 25 µM after 2 hrs by high-density oligonucleotide array; format: functional, organism-based; conditions: 25 M; procedure, shortened: as §1
Saccharomyces cerevisiae [29] = assay: Effect on YBR147w gene expression in delta snq2, delta pdr5 and delta erg6 knock out yeast YRP1 bearing cdc28-4 mutant allele assessed as change in mRNA level at 25 µM after 2 hrs by high-density oligonucleotide array; format: functional, organism-based
Saccharomyces cerevisiae [30] = assay: Growth inhibition of delta snq2, delta pdr5 and delta erg6 knock out yeast YRP1 assessed as synchronization by FACS analysis; format: functional, organism-based
Saccharomyces cerevisiae [31] = assay: Increase in PHO84 mRNA level in delta snq2, delta pdr5 and delta erg6 knock out yeast YRP1 at 25 µM after 2 hrs by high-density oligonucleotide array; format: functional, organism-based; procedure, shortened: as §2

SMILES	Activity (Saccharomyces cerevisiae [1])	Activity (Saccharomyces cerevisiae [2])	Activity (Saccharomyces cerevisiae [3])	Activity (Saccharomyces cerevisiae [4])	Activity (Saccharomyces cerevisiae [5])	Activity (Saccharomyces cerevisiae [6])	fold change (FC) (Saccharomyces cerevisiae [7])	Activity (Saccharomyces cerevisiae [8])	Activity (Saccharomyces cerevisiae [9])	fold change (FC) (Saccharomyces cerevisiae [10])	Activity (Saccharomyces cerevisiae [11])	Activity (Saccharomyces cerevisiae [12])	Activity (Saccharomyces cerevisiae [13])	Activity (Saccharomyces cerevisiae [14])	Activity (Saccharomyces cerevisiae [15])	Activity (Saccharomyces cerevisiae [16])	Activity (Saccharomyces cerevisiae [17])	Activity (Saccharomyces cerevisiae [18])	Activity (Saccharomyces cerevisiae [19])	Activity (Saccharomyces cerevisiae [20])	other results
CC(C)n1cnc2/c(=N/c3cccc(Cl)c3)nc(NCCO)[nH]c21	Active	Active	Active	Active	Active	Active	3	Active	Active	3	Active	Active	Active	Active	Active	Active	inactive	Active	Active	Active	Activity (Saccharomyces cerevisiae [21]): Active; Activity (Saccharomyces cerevisiae [22]): Active; fold change (FC) (Saccharomyces cerevisiae [23]): 3; Activity (Saccharomyces cerevisiae [24]): Active; Activity (Saccharomyces cerevisiae [25]): Active; Activity (Saccharomyces cerevisiae [26]): Active; Activity (Saccharomyces cerevisiae [27]): Active; Activity (Saccharomyces cerevisiae [28]): Active; Activity (Saccharomyces cerevisiae [29]): Active; Activity (Saccharomyces cerevisiae [30]): inactive; Activity (Saccharomyces cerevisiae [31]): Active
CN1CC[C@H](c2c(O)cc(O)c3c(=O)cc(-c4ccccc4Cl)oc23)[C@H](O)C1 [ALVOCIDIB]	Active	Active	Active	Active	Active	Active	3	Active	Active	3	Active	Active	Active	Active	Active	Active	inactive	Active	Active	Active	Activity (Saccharomyces cerevisiae [21]): Active; Activity (Saccharomyces cerevisiae [22]): Active; fold change (FC) (Saccharomyces cerevisiae [23]): 3; Activity (Saccharomyces cerevisiae [24]): Active; Activity (Saccharomyces cerevisiae [25]): Active; Activity (Saccharomyces cerevisiae [26]): Active; Activity (Saccharomyces cerevisiae [27]): Active; Activity (Saccharomyces cerevisiae [28]): Active; Activity (Saccharomyces cerevisiae [29]): Active; Activity (Saccharomyces cerevisiae [30]): inactive; Activity (Saccharomyces cerevisiae [31]): Active
